Measurements collected from several papers.
Each line is one published result; the experiments were not run side by side.
Target: Mitogen-activated protein kinase kinase kinase 12 (MAP3K12, Homo sapiens, UniProt Q12852)
One construct used (Q12852 1-859): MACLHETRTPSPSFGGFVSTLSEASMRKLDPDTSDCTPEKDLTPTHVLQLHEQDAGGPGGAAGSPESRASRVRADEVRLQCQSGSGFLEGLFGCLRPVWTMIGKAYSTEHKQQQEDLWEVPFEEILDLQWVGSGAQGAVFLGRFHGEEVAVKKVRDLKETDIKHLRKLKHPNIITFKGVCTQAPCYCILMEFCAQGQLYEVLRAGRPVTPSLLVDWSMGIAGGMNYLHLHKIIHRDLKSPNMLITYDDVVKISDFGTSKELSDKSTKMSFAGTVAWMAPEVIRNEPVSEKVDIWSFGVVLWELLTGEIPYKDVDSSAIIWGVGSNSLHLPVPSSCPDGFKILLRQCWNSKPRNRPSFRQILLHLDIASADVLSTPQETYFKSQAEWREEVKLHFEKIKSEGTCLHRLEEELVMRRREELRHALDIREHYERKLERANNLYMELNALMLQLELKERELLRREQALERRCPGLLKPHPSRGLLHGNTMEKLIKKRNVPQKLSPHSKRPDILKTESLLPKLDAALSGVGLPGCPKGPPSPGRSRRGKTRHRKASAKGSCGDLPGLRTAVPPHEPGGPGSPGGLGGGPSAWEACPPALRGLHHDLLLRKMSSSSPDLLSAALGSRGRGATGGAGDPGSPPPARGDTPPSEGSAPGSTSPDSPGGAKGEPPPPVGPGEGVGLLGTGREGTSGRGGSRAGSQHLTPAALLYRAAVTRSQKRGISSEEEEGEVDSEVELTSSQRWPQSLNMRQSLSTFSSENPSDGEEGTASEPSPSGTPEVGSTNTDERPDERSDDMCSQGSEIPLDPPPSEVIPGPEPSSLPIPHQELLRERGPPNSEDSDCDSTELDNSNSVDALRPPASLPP

Compound	test	setting	remaining binding [%]
Cc1nc(N2CC[C@@H](O)C2)ncc1-c1cc(C(F)(F)F)cc2[nH]ncc12	binding, competition with immobilised ligand	1 µM	99
N[C@H]1CCN(c2nccc(-c3cnn4ncccc34)n2)C1	binding	1 µM	71
O=C(c1ccc(Nc2ncc(Cl)c(-c3cc4ccccc4s3)n2)cc1)N1CCC(N2CCCC2)CC1	binding, competition with immobilised ligand	1 µM	6.9
C[C@H]1CCN(c2nccc(-c3cnn4ncccc34)n2)C1	binding	1 µM	100
O=C(NCCCN1CCOCC1)c1ccc(Nc2ncc(Cl)c(-c3ccc(Cl)s3)n2)cc1	binding, competition with immobilised ligand	1 µM	33
CN(c1nccc(-c2cnn3ncccc23)n1)C1CC1	binding	1 µM	100
O=C1CCc2cc(Nc3cc(OC4CCOCC4)c([N+](=O)[O-])cc3Cl)ccc2N1	cell-free assay, competition with immobilised ligand	1 µM	100
COc1ncc2cc3ccccc3nc2c1C#N	cell-free assay, competition with immobilised ligand	5 µM	81
O=C(NS(=O)(=O)c1ccc(NCC2CCOCC2)c([N+](=O)[O-])c1)c1ccc(N2CCN(Cc3ccc(C(F)(F)F)cc3-c3ccc(Cl)cc3)CC2)cc1Oc1cnc2[nH]ccc2c1	cell-free assay, competition with immobilised ligand	1 µM	100
COc1cnc(Nc2cccc(S(N)(=O)=O)c2)nc1N1CCN(c2ccccc2)C(=O)C1	binding, competition with immobilised ligand	1 µM	82
O=C(c1ccc(Nc2nccc(-c3cc4ccccc4s3)n2)cc1)N1CCC(N2CCCC2)CC1	binding, competition with immobilised ligand	1 µM	28
CCN1CCN(Cc2ccc(C(=O)Nc3ccc(C)c(Oc4ccc5c(c4)CC(=O)N5)c3)cc2C(F)(F)F)CC1	binding, competition with immobilised ligand	1 µM	100
O=C(N1CCS(=O)(=O)CC1)N1C[C@H](c2ccc(OC(F)(F)F)cc2)C[C@H](c2nc(C3CC3)no2)C1	cell-free assay, competition with immobilised ligand	1 µM	0
FC(F)(F)Oc1cccc(-c2cnc3ccc(-c4ccncc4)nn23)c1	cell-free assay, competition with immobilised ligand	5 µM	45
CN(C)c1nccc(-c2cnn3ncccc23)n1	binding	1 µM	98
CNCc1ccccc1-c1csc([C@H](C)Nc2nc(C)nc3cc(OC)c(OC)cc23)c1	cell-free assay, competition with immobilised ligand	1 µM	97
CN(C)c1ncc(F)c(-c2cnn3ncccc23)n1	binding	1 µM	72
Cc1cc(-n2nc(Cc3cc(F)cc(C(F)(F)F)c3)nc2C)ccc1C(N)=O	cell-free assay, competition with immobilised ligand	1 µM	100
O=C(Nc1c[nH]nc1C(=O)NC1CCNCC1)c1cc(F)cc(F)c1	binding, competition with immobilised ligand	1 µM	88
c1cnn2ncc(-c3ccnc(N4CCC45COC5)n3)c2c1	binding	1 µM	74
